Results on three compounds are retold here after publication PMC9950857 (RSC Advances, 2023).

Marks after values point to notes of the source that are not given here.

Assay [1] concerns lipase. The conditions noted are these: cited from earlier work.
In assay [2] the target is T1, pancreatic lipase (Sus scrofa, UniProt P00591).
T1 sequence (P00591 1-450): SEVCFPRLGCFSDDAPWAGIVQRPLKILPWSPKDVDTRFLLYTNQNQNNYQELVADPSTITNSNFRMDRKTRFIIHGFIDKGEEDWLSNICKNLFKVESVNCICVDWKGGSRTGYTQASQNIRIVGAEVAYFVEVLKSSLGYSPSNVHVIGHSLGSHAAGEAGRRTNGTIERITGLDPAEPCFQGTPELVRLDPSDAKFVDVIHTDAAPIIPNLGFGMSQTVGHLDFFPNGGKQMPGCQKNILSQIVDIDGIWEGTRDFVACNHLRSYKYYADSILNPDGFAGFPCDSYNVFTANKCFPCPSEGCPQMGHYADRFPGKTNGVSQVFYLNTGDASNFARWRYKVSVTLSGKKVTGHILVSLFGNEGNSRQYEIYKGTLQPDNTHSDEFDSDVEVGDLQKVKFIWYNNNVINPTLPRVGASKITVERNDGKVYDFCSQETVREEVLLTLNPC
Description: Fluorescence titration. The format is binding. As to conditions: for ΔG: from fluorescence data; for Kd: K a (binding constant). The gist of the method:
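Lipase held at 6.0×10^-6 M final with 0 to 4.2×10^-5 M final test compound, in 5.0×10^-2 M Tris–HCl pH 7.4. Spectra recorded at 277, 298 and 310 K: excitation 280 nm, emission 300–500 nm, slits 5 nm. Intensities corrected for inner-filter effect.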

For assay [3], the target named is T1, pancreatic lipase. The experiment in a line: ITC analysis of HYP titrated into lipase. The format is binding. The essentials: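 Calorimetric titration: 1.0×10^-4 M lipase in the cell, containing 1% ethanol, titrated with 1.0×10^-3 M test compound. Injections at 180 s intervals, stirring at 250 rpm; other solutions degassed. First injection discarded. Integrated heats corrected for dilution and fitted against molar ratio. ΔG from −RT lnKa; ΔS from ΔG = ΔH − TΔS.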
(In general: ITC needs no label: the signal is the heat of the interaction.)

For assay [4], the target named is T1, pancreatic lipase. The experiment in a line: Enzymatic assay of lipase activity. As to conditions: for inhibition type: Lineweaver–Burk plots, 310 K, 405 nm, pNPC 2.0–3.6 × 10^−3 M. The format is biochemical.
The target in assay [5] is T1, pancreatic lipase. Description: Synchronous fluorescence spectroscopy. It is filed as binding. The conditions noted are these: HYP 4.2 × 10^−5 M, 298 K.
The target of assay [6] is T1, pancreatic lipase. The experiment in a line: Time-resolved fluorescence measurements. It is filed as binding. The conditions noted are these: fluorescence titration and time-resolved fluorescence. The essentials:
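Fluorescence lifetimes of free lipase and of the lipase–test compound complex at 298 K. Excitation 280 nm, emission 345 nm. Decays analysed by tail fitting, with fits judged by χ². Average lifetime calculated as Σαiτi.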

For assay [7], the target named is T1, pancreatic lipase. Description: Fourier-transform infrared spectroscopy of lipase secondary structure. The conditions noted are these: ratio of lipase to HYP increased from 1 : 0 to 1 : 4, FT-IR, 298 K. The essentials:
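FT-IR at 298 K: 128 scans at 4 cm⁻¹ resolution. Lipase at 2.0×10^-4 M, alone or with test compound at different ratios. Background, protein and compound spectra subtracted; samples scanned over 1700–1500 cm⁻¹. Amide bands analysed by peak fitting.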

For assay [8], the target named is T1, pancreatic lipase. As to conditions: cited from earlier work.
[9] abbreviates: from fluorescence data at 277, 298, 310 K.

Consider `C[C@@H]1O[C@@H](Oc2c(-c3ccc(O)c(O)c3)oc3cc(O)cc(O)c3c2=O)[C@H](O)[C@H](O)[C@H]1O` [quercetin 3-rhamnoside], for which, in assay [1], the lipase inhibition entry is reported as “effective in lipase inhibition”.
As usually defined, the Kd is a measure of binding affinity in units of concentration. A lower Kd goes with a tighter complex. In general, IC50 refers to the concentration needed to halve the response being measured. Low readings indicate higher potency, high ones lower potency. Regarding `O=c1c(O[C@@H]2O[C@H](CO)[C@H](O)[C@H](O)[C@H]2O)c(-c2ccc(O)c(O)c2)oc2cc(O)cc(O)c12` [HYP, quercetin-3-O-β-D-galactoside], in assay [2] (277 K), the “K SV (Stern–Volmer quenching constant)” value is 7.113 ± 0.029^a × 10^4 M^−1, the KSV is listed as 7.113 ± 0.029 × 10^4 M^−1, the “n (Hill coefficient)” value worked out at 1.379 and the ΔG is -8.32 kcal/mol. This compound also showed a Kd in assay [2] (277 K) of 0.283 µM. In assay [2] (298 K), the “K SV (Stern–Volmer quenching constant)” value is 6.826 ± 0.010^b × 10^4 M^−1, the “n (Hill coefficient)” value is reported as 1.337, the ΔG was -8.489 kcal/mol and the Kd was 0.526 µM. Moreover, in assay [2] (310 K), the “K SV (Stern–Volmer quenching constant)” value was 6.247 ± 0.060^b × 10^4 M^−1, the KSV is given as 6.247 ± 0.060 × 10^4 M^−1, the binding constant turned out to be 1.048e+06 M⁻¹ and the “n (Hill coefficient)” value is given as 1.286. Further, in assay [2] (310 K), the ΔG was -8.587 kcal/mol and the Kd is 0.954 µM. The n values result in assay [2] (at different temperatures (277, 298, 310 K)) is listed as “greater than 1”. In addition, in assay [2] (setting [9]), the ΔH is -6.085 kcal/mol and the ΔS was 33.77 J mol^−1 K^−1. This compound also gave a Kd in assay [3] of 6.35 µM. Moreover, in assay [3] (ITC), the ΔG is -7.091 kcal/mol, the ΔH is -5.569 kcal/mol and the ΔS is recorded as 21.36 J mol^−1 K^−1. In assay [4], the IC50 stood at 1920 µM and the inhibition type entry is “non-competitive inhibitor”. For the same compound, the “decrease of Tyr residue fluorescence intensity” value in assay [5] (Δλ = 15 nm) came to 65.86%. In assay [5] (Δλ = 60 nm), the “decrease of Trp residue's fluorescence intensity” value was found to be 73.65%. The quenching mechanism result in assay [6] is “static quenching”. For the same compound, the “decrease of α-helix in lipase” value in assay [7] is 1.6%.
As for `CCCCCCCCCCC[C@@H](C[C@@H]1OC(=O)[C@H]1CCCCCC)OC(=O)[C@H](CC(C)C)NC=O` [orlistat, reference compound], in assay [4], the inhibition type entry is recorded as “competitive inhibition”. Besides, the reversibility of inhibition result in assay [8] is given as “irreversible inhibition”.
